In one assay the target is T1, HDAC6 (Homo sapiens, UniProt Q9UBN7).
T1 sequence (Q9UBN7 1-1215): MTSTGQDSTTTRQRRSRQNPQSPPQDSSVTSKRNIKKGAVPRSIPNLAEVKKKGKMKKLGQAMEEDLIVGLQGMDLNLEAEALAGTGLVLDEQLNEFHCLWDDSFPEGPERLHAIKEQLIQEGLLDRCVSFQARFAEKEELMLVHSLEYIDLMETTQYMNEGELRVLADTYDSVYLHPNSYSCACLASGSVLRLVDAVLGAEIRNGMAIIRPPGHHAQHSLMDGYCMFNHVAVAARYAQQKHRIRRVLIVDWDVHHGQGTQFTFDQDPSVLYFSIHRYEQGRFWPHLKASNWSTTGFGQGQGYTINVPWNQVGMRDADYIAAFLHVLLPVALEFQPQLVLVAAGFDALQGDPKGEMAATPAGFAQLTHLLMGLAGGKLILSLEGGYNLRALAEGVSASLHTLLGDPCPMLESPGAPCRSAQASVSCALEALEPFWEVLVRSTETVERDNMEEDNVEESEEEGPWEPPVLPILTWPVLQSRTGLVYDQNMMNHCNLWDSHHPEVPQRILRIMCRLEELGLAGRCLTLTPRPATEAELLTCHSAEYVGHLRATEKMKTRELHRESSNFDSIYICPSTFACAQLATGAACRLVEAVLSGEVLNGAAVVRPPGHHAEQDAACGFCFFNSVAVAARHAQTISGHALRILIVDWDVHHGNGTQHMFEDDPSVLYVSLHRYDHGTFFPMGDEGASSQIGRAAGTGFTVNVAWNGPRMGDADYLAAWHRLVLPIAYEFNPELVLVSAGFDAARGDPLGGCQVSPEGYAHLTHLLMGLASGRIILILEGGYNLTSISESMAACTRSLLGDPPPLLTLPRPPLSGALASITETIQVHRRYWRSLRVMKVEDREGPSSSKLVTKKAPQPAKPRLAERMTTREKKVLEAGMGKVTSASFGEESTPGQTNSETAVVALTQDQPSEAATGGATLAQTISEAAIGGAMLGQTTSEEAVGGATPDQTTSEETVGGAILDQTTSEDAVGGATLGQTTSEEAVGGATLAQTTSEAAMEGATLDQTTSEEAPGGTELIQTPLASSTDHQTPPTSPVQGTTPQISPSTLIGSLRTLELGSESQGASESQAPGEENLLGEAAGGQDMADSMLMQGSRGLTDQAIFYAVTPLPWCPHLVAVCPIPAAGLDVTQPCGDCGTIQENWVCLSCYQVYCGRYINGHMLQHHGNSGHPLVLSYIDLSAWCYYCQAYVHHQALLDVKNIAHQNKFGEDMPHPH
The assay is described as follows: HDACs selectivity assay. The assay is classed as biochemical. The method in brief: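 Enzyme selectivity panel was run by an outside contract lab to its standard assay protocols. IC50 values came from dose–response fitting of the data points. Each experiment was done independently at least three times.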

In another assay the target is SIRT6 (Homo sapiens, UniProt Q8N6T7). The assay is described as follows: Biolayer interferometry. The assay is classed as binding. A general note: Biolayer interferometry detects binding as a change in optical thickness at a sensor tip.

The structures appear in SMILES notation. A value given as a limit tells only on which side of the number the result lay.

Chain of SIRT6 (Q8N6T7 whole entry): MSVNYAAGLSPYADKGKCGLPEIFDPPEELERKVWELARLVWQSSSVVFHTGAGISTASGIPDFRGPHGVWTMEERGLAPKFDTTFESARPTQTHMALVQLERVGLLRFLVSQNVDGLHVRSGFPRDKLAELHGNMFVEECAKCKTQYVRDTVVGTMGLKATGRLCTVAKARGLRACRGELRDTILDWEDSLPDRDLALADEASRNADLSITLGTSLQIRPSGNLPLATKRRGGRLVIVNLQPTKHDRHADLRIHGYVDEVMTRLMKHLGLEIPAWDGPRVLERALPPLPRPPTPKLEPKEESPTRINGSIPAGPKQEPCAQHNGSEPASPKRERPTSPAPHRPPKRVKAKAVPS

As to `Nc1nonc1-n1cc(C(=O)N/N=C/c2cc(Cl)cc(C(F)(F)F)c2)nn1` [JYQ-42], the IC50 (in general, the concentration needed to halve the response being measured) on HDAC6 is above 100 µM. Also, binding at SIRT6 was put at a Kd of 13.2 µM.

The values are drawn from PMC8897208 (Acta Pharmaceutica Sinica. B, 2021).
